Each structure is given as a SMILES string.

In assay [1] the target is 5-hydroxytryptamine receptor 2A (Rattus norvegicus) (UniProt P14842). The assay is described as follows: Displacement of [3H]ketanserin from rat cortical membrane 5-hydroxytryptamine 2A receptor at 10e-7 M. In a few lines: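 Single-concentration screen at 10^-7 M: displacement of [3H]ketanserin (1.0 nM) from rat cortical membranes, methysergide as reference. Reported as % inhibition versus binding with no drug, mean of duplicate tubes in one experiment. Checked against a verification screen.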
Chain of 5-hydroxytryptamine receptor 2A (Rattus norvegicus) (P14842 whole entry): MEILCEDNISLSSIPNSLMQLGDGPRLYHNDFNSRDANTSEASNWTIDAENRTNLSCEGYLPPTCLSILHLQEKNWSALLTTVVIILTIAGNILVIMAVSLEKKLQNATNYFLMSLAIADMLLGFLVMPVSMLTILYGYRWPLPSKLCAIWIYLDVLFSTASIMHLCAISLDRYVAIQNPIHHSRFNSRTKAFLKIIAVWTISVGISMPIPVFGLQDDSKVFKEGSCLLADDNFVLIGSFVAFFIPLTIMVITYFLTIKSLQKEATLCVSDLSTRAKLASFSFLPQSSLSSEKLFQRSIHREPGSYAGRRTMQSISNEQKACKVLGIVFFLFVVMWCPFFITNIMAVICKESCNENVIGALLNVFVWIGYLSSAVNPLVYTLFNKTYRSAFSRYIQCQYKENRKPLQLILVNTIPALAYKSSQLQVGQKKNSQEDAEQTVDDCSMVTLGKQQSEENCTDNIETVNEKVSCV
For orientation: Loss of bound radioactivity is the signal in a displacement assay; it reports binding, not function.

Assay [2] deals with Serotonin transporter (Rattus norvegicus). The assay is described as follows: Displacement of [3H]-citalopram from rat forebrain membrane serotonin transporter at 10e-7 M.
For assay [3], the target named is Norepinephrine transporter (Rattus norvegicus) (UniProt Q9WTR4). Description: Inhibition of [3H]desmethylimipramine binding to […] of rat cortical membrane at 10e-7 M. In outline: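 Single-concentration screen at 10^-7 M: displacement of [3H]desmethylimipramine (3.0 nM) from rat cortical membranes, desipramine as reference. Reported as % inhibition versus binding with no drug, mean of duplicate tubes in one experiment.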
Chain of Norepinephrine transporter (Rattus norvegicus) (Q9WTR4 as listed by the source): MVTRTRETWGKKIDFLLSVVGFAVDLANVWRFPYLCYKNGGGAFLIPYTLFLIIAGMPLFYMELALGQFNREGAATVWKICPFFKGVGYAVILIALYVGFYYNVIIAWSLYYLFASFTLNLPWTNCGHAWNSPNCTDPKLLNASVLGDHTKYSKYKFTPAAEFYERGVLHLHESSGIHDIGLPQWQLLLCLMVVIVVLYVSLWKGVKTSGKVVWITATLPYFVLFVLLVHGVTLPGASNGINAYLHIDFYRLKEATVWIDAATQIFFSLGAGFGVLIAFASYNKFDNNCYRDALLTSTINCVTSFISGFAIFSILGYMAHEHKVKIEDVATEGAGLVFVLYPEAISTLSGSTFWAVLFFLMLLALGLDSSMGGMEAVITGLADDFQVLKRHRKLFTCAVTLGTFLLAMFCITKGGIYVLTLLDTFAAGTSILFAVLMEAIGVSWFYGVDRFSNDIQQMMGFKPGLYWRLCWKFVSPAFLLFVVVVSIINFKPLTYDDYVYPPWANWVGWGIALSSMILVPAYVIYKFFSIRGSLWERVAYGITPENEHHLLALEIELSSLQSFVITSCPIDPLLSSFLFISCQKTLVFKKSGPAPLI

Assay [4] has as its system Sigma non-opioid intracellular receptor 1 (Sus scrofa). Description: Inhibition of [3H](+)-pentazocine binding to Sigma opioid receptor type 1 of pig brain membranes at 10e-7 M.
In assay [5] the target is Histamine H1 receptor (Bos taurus) (UniProt P30546). Description: Inhibition of [3H]pyrilamine binding to Histamine H1 receptor of bovine cerebellar membrane at 10e-7 M. In outline: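 Single-concentration screen at 10^-7 M: displacement of [3H]pyrilamine (2.0 nM) from bovine cerebellar membranes, triprolidine as reference. Reported as % inhibition versus binding with no drug, mean of duplicate tubes in one experiment.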
Chain of Histamine H1 receptor (Bos taurus) (P30546 whole entry): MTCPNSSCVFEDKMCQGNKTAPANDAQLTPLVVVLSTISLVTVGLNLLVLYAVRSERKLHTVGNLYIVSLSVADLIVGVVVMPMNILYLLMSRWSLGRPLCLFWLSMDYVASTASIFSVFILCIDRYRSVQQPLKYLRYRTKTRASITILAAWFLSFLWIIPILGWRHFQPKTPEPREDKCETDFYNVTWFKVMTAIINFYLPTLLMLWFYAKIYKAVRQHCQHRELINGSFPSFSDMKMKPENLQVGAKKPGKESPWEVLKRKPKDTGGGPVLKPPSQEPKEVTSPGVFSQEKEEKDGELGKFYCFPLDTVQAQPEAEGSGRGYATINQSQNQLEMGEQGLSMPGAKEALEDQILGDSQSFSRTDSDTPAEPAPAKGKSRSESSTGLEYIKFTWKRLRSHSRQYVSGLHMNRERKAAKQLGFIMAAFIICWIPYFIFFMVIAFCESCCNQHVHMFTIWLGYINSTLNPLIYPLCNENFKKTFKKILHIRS

The target of assay [6] is Adrenergic receptor alpha-1 (Rattus norvegicus) (UniProt P15823+P23944+P43140). Description: Displacement of [3H]prazosin from Alpha-1 adrenergic receptor of rat cortical membrane at 10e-7 M. In outline:
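Single-concentration screen at 10^-7 M: displacement of [3H]prazosin (0.5 nM) from rat cortical membranes, prazosin as reference. Reported as % inhibition versus binding with no drug, mean of duplicate tubes in one experiment. Checked against a verification screen.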

In assay [7] the target is D(2) dopamine receptor (Rattus norvegicus) (UniProt P61169). Description: Displacement of [3H]sulpiride from rat striatal membrane Dopamine receptor D2 at 10e-7 M. In a few lines:
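Single-concentration screen at 10^-7 M: displacement of [3H]sulpiride (3.0 nM) from rat striatal membranes, sulpiride as reference. Reported as % inhibition versus binding with no drug, mean of duplicate tubes in one experiment.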

Assay [8] deals with T1, Adrenergic receptor alpha-1 (Rattus norvegicus, UniProt P15823+P23944+P43140).
T1 sequence (P15823 whole entry): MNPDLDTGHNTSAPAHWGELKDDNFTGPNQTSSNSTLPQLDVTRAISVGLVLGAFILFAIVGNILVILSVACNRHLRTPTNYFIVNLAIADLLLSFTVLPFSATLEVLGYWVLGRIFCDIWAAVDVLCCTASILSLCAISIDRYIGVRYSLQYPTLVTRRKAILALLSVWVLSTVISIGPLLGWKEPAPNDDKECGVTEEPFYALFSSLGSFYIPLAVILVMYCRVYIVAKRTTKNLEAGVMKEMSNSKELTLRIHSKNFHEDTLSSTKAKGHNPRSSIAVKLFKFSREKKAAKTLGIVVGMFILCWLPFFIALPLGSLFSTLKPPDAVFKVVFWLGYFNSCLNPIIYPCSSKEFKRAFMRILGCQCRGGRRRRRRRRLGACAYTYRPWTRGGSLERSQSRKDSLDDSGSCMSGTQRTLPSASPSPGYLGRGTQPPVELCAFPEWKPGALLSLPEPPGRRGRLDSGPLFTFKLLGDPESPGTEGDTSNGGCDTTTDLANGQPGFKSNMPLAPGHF
T1 sequence (P23944 whole entry): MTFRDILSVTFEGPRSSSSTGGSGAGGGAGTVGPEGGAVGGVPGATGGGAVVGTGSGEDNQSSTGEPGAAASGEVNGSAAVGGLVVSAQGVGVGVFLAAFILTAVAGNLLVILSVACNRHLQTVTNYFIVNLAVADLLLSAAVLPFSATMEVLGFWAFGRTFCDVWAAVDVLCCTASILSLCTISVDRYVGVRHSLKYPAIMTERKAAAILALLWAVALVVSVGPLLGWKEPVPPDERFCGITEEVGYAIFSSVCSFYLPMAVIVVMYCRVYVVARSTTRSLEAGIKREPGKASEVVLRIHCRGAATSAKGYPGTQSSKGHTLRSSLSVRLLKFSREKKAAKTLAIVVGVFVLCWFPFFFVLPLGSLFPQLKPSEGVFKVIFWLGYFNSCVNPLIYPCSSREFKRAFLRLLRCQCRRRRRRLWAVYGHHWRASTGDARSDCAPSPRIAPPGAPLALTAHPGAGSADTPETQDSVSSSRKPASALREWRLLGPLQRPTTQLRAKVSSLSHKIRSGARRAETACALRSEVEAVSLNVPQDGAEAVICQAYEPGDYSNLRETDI
T1 sequence (P43140 whole entry): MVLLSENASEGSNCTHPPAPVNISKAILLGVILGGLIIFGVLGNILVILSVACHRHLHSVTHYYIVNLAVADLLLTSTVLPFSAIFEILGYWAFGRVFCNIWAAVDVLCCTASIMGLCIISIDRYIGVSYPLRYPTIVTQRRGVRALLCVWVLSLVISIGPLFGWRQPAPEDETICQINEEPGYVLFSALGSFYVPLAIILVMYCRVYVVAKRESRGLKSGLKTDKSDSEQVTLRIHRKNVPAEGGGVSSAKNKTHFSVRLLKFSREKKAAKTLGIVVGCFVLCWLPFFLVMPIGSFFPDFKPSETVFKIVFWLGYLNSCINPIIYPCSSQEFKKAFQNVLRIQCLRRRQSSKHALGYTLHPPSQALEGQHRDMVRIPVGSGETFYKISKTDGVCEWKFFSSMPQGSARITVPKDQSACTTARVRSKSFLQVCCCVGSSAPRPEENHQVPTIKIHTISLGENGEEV
Description: Compound was tested for the inhibition of [3H]-prazosin binding to Alpha-1 adrenergic receptor. The assay is classed as protein assay. In outline:
(§1)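 Radioligand displacement on rat cortical membranes using [3H]prazosin (0.5 nM), with prazosin as the reference compound. IC50 derived from six test concentrations, each in triplicate, in one experiment. Run at an external screening laboratory.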

The target in assay [9] is T2, 5-hydroxytryptamine receptor 2A (Rattus norvegicus, UniProt P14842). The assay is described as follows: Compound was tested for the inhibition of [3H]ketanserin binding to 5-hydroxytryptamine 2A receptor. In a few lines:
(§2)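 Radioligand displacement on rat cortical membranes using [3H]ketanserin (1.0 nM), with methysergide as the reference compound. IC50 derived from six test concentrations, each in triplicate, in one experiment. Run at an external screening laboratory.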

The species named for assay [10] is Rattus norvegicus. Description: In vitro functional activity (pA2) by using isolated rat aorta smooth muscle preparation (on serotonergic system). The following applies: Muscle tissue, read-out: pA2 (converted). In a few lines: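 Aorta strips from male Sprague–Dawley rats (200-300 g), 3-7 preparations, isometric contraction recorded. Cumulative serotonin concentration-response curves built stepwise once each response was steady.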

In assay [11] the target is T1, Adrenergic receptor alpha-1. The assay is described as follows: Compound was tested for it's binding affinity towards alpha-1 adrenergic receptor. The assay is classed as protein assay. In outline:
as §1

Assay [12] has as its target T2, 5-hydroxytryptamine receptor 2A. Description: Compound was tested for it's binding affinity towards 5-hydroxytryptamine 2A receptor. In a few lines: as §2
Assay [13] is filed under the species Rattus norvegicus. Description: In vitro functional activity (pA2) by using isolated rat vas deferens smooth muscle preparation (on adrenergic system). To be noted: Muscle tissue, read-out: pA2 (converted). In a few lines: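 Vas deferens from male Sprague–Dawley rats (200-300 g), 3-4 preparations, isometric contraction recorded. Cumulative L-noradrenaline concentration-response curves built stepwise once each response was steady.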

For assay [14], the target named is T1, Adrenergic receptor alpha-1. Description: Compound was tested for it's binding affinity towards Alpha-1 adrenergic receptor. The assay is classed as protein assay. In outline: as §1

T2 sequence (P14842 whole entry): as the sequence (P14842 whole entry) above
Chain of D(2) dopamine receptor (Rattus norvegicus) (P61169 whole entry): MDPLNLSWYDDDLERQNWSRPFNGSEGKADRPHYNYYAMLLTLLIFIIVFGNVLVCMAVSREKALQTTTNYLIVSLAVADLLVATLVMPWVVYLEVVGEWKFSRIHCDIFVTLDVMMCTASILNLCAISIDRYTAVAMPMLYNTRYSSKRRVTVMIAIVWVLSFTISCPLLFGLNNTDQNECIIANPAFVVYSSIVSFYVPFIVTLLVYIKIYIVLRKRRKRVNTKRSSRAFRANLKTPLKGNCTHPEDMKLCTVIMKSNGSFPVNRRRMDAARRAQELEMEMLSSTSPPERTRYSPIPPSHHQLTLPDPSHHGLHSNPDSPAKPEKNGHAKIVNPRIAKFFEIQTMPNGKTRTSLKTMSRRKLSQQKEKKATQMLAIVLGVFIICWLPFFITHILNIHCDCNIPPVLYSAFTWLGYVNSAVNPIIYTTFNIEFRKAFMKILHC

For orientation: inhibition means how much of the control response was suppressed. In the case of `O=c1n(CCCNCCNc2cccc(Cl)c2)nc2ccccn12`, the inhibition in [1] was found to be 4%; in [2] it was 10%; in [3], 0%; in assay [4], 29%; in [5], 0%; in assay [6], 8%. In [7], this compound registered an inhibition of 3%.

As for `CN(CCCn1nc2ccccn2c1=O)CCNc1cccc(Cl)c1`, the inhibition in assay [1] was determined as 0%; in [2] it was 15%; in assay [3], 4%; in assay [4], 30%; in assay [5] it was 0%; in assay [6], 10%. Further, the inhibition in assay [7] stood at 2%.

Take `CC1C(=O)N(c2cccc(Cl)c2)CCN1CCCn1nc2ccccn2c1=O` (centres undefined): the inhibition in [1] was found to be 0%; in assay [2], 0%; in assay [3], 0%; in assay [4], 9%; in assay [5], 4%; in [6], 2%. Besides, the inhibition in assay [7] worked out at 4%.

For orientation: IC50 means the midpoint of a concentration-inhibition curve. A lower IC50 goes with greater potency. For the compound `CCC1CN(c2cccc(Cl)c2)CCN1CCCn1nc2ccccn2c1=O` (centres undefined), the inhibition in assay [1] was determined as 60%; in [2], 20%; in assay [3] it was 0%; in assay [4], 43%; in assay [5], 14%; in assay [6] it was 44%. This compound also had an inhibition in assay [7] of 10%. Moreover, the values for the IC50 in assay [8] and in assay [9] were 493 nM and 169 nM, respectively.

For `O=C1CN(CCCn2nc3ccccn3c2=O)CCN1c1cccc(Cl)c1`, the inhibition is 5% in assay [1]; 2% in [2]; 0% in [3]; 12% in assay [4]; 2% in [5]; 5% in [6]. In addition, the inhibition in [7] came out at 0%.

Consider `C[C@H]1CN(c2cccc(Cl)c2)CCN1CCCn1nc2ccccn2c1=O`, for which the figures for the Kb in the assay filed under Rattus norvegicus [10] and in the assay filed under Rattus norvegicus [13] were 3.16 nM and 3980 nM, respectively. In addition, the IC50 was found to be 981 nM in [11] and 25.4 nM in assay [12].

Consider `CN(CCNCCCn1nc2ccccn2c1=O)c1cccc(Cl)c1`, for which the inhibition in assay [1] came out at 0%; in assay [2], 23%; in [3], 0%; in assay [4], 65%; in assay [5], 0%; in assay [6] it was 12%. The inhibition in assay [7] worked out at 4%.

As for `CC1CN(CCCn2nc3ccccn3c2=O)CCN1c1cccc(Cl)c1` (centres undefined), the inhibition in [1] was 34%; in assay [2] it was 15%; in assay [3], 0%; in assay [4], 68%; in assay [5] it was 7%; in assay [6], 25%. This compound also showed an inhibition in assay [7] of 0%.

For the compound `CC1CN(CCCn2nc3ccccn3c2=O)C(C)(C)CN1c1cccc(Cl)c1` (centres undefined), the inhibition in assay [1] was 40%; in [2], 38%; in [3], 0%; in assay [4], 81%; in assay [5], 9%; in [6] it was 11%. Moreover, the inhibition in [7] stood at 3%.

With `CC(CCn1nc2ccccn2c1=O)N1CCN(c2cccc(Cl)c2)CC1` (centres undefined), the inhibition in assay [1] stood at 65%; in assay [2] it was 63%; in assay [3], 0%; in [4], 58%; in [5], 31%; in assay [6] it was 26%. The compound also registered an inhibition in [7] of 2%. The IC50 in assay [8] was determined as 627 nM; in assay [9], 17 nM.

As to `CC1CN(c2cccc(Cl)c2)CCN1CCCn1nc2ccccn2c1=O` (centres undefined), the inhibition in assay [1] came out at 69%; in assay [2], 45%; in assay [3], 2%; in [4] it was 43%; in [5] it was 13%; in [6], 37%. In assay [7], this compound registered an inhibition of 8%. Moreover, the IC50 in [8] was determined as 471 nM; in [9], 31 nM.

Take `CC(CN1CCN(c2cccc(Cl)c2)CC1)Cn1nc2ccccn2c1=O` (centres undefined): the inhibition in assay [1] was determined as 52%; in assay [2] it was 4%; in assay [3], 0%; in [4], 34%; in [5] it was 7%; in [6] it was 27%. The same compound came in with an inhibition in [7] of 3%. Further, the IC50 stood at 531 nM in assay [8] and 94 nM in [9].

For the compound `C[C@@H]1CN(c2cccc(Cl)c2)CCN1CCCn1nc2ccccn2c1=O`, the Kb is 12.6 nM in the assay filed under Rattus norvegicus [10] and 158 nM in the assay listed under Rattus norvegicus [13]. Further, the IC50 was 234 nM in [12] and 533 nM in assay [14].

Regarding `O=c1n(CCCN2CCN(c3cccc(Cl)c3)CC2)nc2ccccn12`, the inhibition in assay [1] was found to be 78%; in assay [3], 0%; in assay [5], 5%; in assay [7] it was 12%.

In the case of `CC(CN1CCN(c2cccc(Cl)c2)C(C)C1)Cn1nc2ccccn2c1=O` (centres undefined), the inhibition stood at 20% in [1]; 6% in assay [2]; 0% in assay [3]; 65% in assay [4]; 12% in [5]; 7% in [6]. For the same compound, in assay [7], the inhibition is 0%.

The values above are taken from ChEMBL document CHEMBL1132559 (J Med Chem, 1999).
